Legend:
[1] = Toxicity in mouse xenografted with human HCT116 cells assessed as reduction in body weight at 0.5 mg/kg, ip qd for 21 days administration starting from 10 days after tumor cell implantation measured every 2 or 4 days till the end of the treatment period; format: organism-based; conditions: in vivo
How it was run: (§1)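 Nude mice bearing HCT116 xenografts were given intraperitoneal doses on 21 consecutive days, with n = 6 per group including an untreated control group. Body weight was recorded to assess toxicity. Data are mean ± SEM, compared with the control group by Student's t test.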

HCT-116 [2] = assay: Antitumor activity against human HCT116 cells xenografted in mouse assessed as reduction in tumor growth at 0.5 mg/kg, ip qd for 21 days administration starting from 10 days after tumor cell implantation measured every 2 or 4 days till the end of the treatment period relative to control; format: functional; conditions: HCT-116, ip, read-out: TGI
How it was run: (§2)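 HCT116 xenografts in nude mice; intraperitoneal dosing on 21 consecutive days; tumour growth inhibition (TGI) versus untreated control, with body weight recorded. n = 6 mice per group; mean ± SEM; significance by Student's t test versus control.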

MDA-MB-435 = assay: Antiproliferative activity against human MDA-MB-435 cells assessed as reduction in cell viability incubated for 72 hrs by CCK8 assay; format: functional, cell-based; conditions: MDA-MB-435, 72 h
[3] = Toxicity in mouse xenografted with human HCT116 cells assessed as reduction in body weight at 16 mg/kg, ip qd for 21 days administration starting from 10 days after tumor cell implantation measured every 2 or 4 days till the end of the treatment period; format: organism-based; conditions: in vivo; how it was run: as §1
HCT-116 [4] = assay: Antitumor activity against human HCT116 cells xenografted in mouse assessed as reduction in tumor growth at 16 mg/kg, ip qd for 21 days administration starting from 10 days after tumor cell implantation measured every 2 or 4 days till the end of the treatment period relative to control; format: functional; conditions: HCT-116, ip, read-out: TGI; how it was run: as §2
[5] = Aqueous solubility of compound at pH 7.4; format: physicochemical
A549 = assay: Antiproliferative activity against human A549 cells assessed as reduction in cell viability incubated for 72 hrs by CCK8 assay; format: functional, cell-based; conditions: A549, 72 h
HCT-116 [6] = assay: Antiproliferative activity against human HCT116 cells assessed as reduction in cell viability incubated for 72 hrs by CCK8 assay; format: functional, cell-based; conditions: HCT-116, 72 h

Question: Which Activity [1] does the source give for `CC[C@@]1(O)C(=O)OCc2c1cc1n(c2=O)Cc2cc3c(CN(C)C)c(O)ccc3nc2-1` [TOPOTECAN] here?
Answer: The Activity was “Toxic”.

Question: And the inhibition in vivo at 0.5 mg/kg (HCT-116 [2])?
Answer: Its inhibition in vivo at 0.5 mg/kg is 68.5%.

Question: Which IC50 (MDA-MB-435) does the source give for `COc1ccc2c(c1)cc1n2CCn2c-1[n+](C)c1ccc(F)cc1c2=O` here?
Answer: The IC50 was greater than 200 µM.

Question: What about the Activity [3] of the same molecule?
Answer: The Activity was “Non-Toxic”.

Question: What about the inhibition in vivo at 16 mg/kg (HCT-116 [4]) of the same molecule?
Answer: The inhibition in vivo at 16 mg/kg was 66.6%.

Question: And the solubility [5]?
Answer: The solubility was 850 µg/mL.

Question: And the IC50 (A549)?
Answer: The IC50 was greater than 200 µM.

Question: And the IC50 (HCT-116 [6])?
Answer: Its IC50 is 87.2 µM.
